In the library only some 5.1% were active in any assay of this set; here they are far more common.
STAT1 inh – STAT1 signaling inhibitors, primary screen, cell-based, HTS, luciferase reporter; NIH 3T3 STAT1-luciferase reporter, IFN-gamma, luminescence; inhibition, % at 5.5 µM; actives 0.35% (n = 200,000); AID 920, 2007;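 active means inhibition above a set limit, the mean inhibition across all tested compounds plus 3 SD, cut at about 34% in these data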;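 further: 0% = IFN-gamma with DMSO and 100% = IFN-gamma with 300 µM nifuroxazide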
STAT3 blocker – IL-6 driven STAT3 reporter inhibitors, primary screen, U3A cells, luciferase, luminescence, MLSCN library; actives 0.89% (n = 190,000); IL-6 STAT3-luciferase reporter; host cell line lacks STAT1; inhibition, % at 5.5 µM;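 active means inhibition above the mean inhibition across all screened compounds plus 3 SD, cut at about 44% in these data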;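 further: 0% = DMSO only wells and 100% = 100 µM nifuroxazide control wells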
NF-kB neuron act – activators of NF-kB expression in neurons, primary screen, cell-based, HTS; human neuronal cells, NF-kB reporter expression; stronger effect = higher value; fold change at 12.5 µM; actives 1.6% (n = 190,000); AID 1239, 2008; in the data active means fold change above about 3.3
APP 5'UTR act – activators of APP 5'UTR luciferase reporter, primary screen, SH-SY5Y cells | SH-SY5Y APP 5'UTR luciferase reporter, luminescence; zero percent = DMSO vehicle wells | actives 1% (n = 190,000) | activation, % at 2 µM | AID 1276, 2008;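 active means activation above a set limit, based on mean plus 3 SD of controls, cut at about 140% in these data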
STAT3 act-1 – IL-6 driven STAT3 reporter potentiators, primary screen, U3A cells, luciferase, luminescence, MLSCN library. IL-6 STAT3-luciferase reporter; 100% = signal with IL-6 EC80 alone. activation (% of control), % at 5.6 µM. actives 0.91% (n = 190,000). AID 871, 2007;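 active means activation above the screen-wide mean of compound activation plus 3 SD, cut at about 130% in these data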;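 further: 0% = background luminescence of wells with medium and substrate only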
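Test system: human U3A cells carrying STAT3-luciferase construct; control set: IL-6-only wells as 100% reference; timing: compound pre-incubation 1 h before IL-6, then 6 h stimulation at 37 °C; also added: IL-6 stimulus at 33 ng/mL final; evaluation: % activation versus median of IL-6-stimulated wells; detection: reporter luminescence signal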
STAT1 act-1 – STAT1 signaling activators, primary screen, cell-based, HTS, luciferase reporter; activation (% of control), % at 5.5 µM; actives 2.6% (n = 200,000); NIH 3T3 STAT1-luciferase reporter, IFN-gamma, luminescence; 100% = IFN-gamma alone, no compound;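 active means activation above the screen-wide mean activation plus 3 SD, cut at about 130% in these data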;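 further: raw ratio to IFN-gamma control signal so 100% means no change and 0% no light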
STAT3 act-2 – STAT3 reporter potentiators, retest of hits, confirmation, U3A cells, luciferase, luminescence | shares compounds with STAT3 act-1 | IL-6 potentiation; U3A cells lack STAT1; 100 means same as IL-6 alone | potentiation (% of control), % at 5.7 µM | actives 64% (n = 1,200);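 active means percent activation of the STAT3 luciferase reporter above a set limit taken from the earlier primary screen, cut at about 130% in these data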;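 further: 0% = background signal of medium plus substrate and 100% = median of IL-6 with DMSO wells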
NFkB act STAT3ct – NF-kB reporter activators in human cells, counter-screen for STAT3 activator project; shares compounds with STAT3 act-1; NF-kappaB reporter activation; activation (% of control), % at 5.7 µM; actives 11% (n = 1,200); AID 1309, 2008; in the data active means activation above about 120%;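 further: reporter induced by TNF-alpha stimulation; 100% = median of stimulated DMSO wells and 0% = no signal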
STAT1 act-2 – STAT1 reporter activators, IFN-gamma induced, counter-screen for STAT3 activator project, cell-based, NIH 3T3, luciferase luminescence | shares compounds with STAT3 act-1 | NIH 3T3 STAT1-luciferase reporter | activation (% of control), % at 5.7 µM | actives 13% (n = 1,200);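 active means activation above the solvent-only control well mean plus 3 SD, set per screening run, cut at about 120% in these data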;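 further: 100% = IFN-gamma with DMSO median signal so 100% means no change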
The depositor's hits bear a star; x = no result given.

SMILES | STAT1 inh | STAT3 blocker | NF-kB neuron act | APP 5'UTR act | STAT3 act-1 | STAT1 act-1 | STAT3 act-2 | NFkB act STAT3ct | STAT1 act-2
N=c1c2c(n(Cc3ccc(F)cc3)c3c1CCC3)CCC2 | 14 | 35 | 0.56 | -4 | 76 | 87 | x | x | x
O=C(O)C(Cc1c[nH]c2ccccc12)N1Cc2ccccc2C1=O (stereo not drawn) | -12 | -44 | x | -9 | 143* | 110 | 137* | 114 | 114
Cc1cc(NC(=O)CCl)n(-c2nc3ccccc3s2)n1 | -4 | -61 | 1.1 | 43 | 151* | 102 | 146* | 106 | 99
N#Cc1c(NC(=O)CSc2ncnc3sccc23)oc(-c2ccco2)c1-c1ccco1 | 2 | 2 | 0.96 | 1 | 103 | 99 | x | x | x
CCN(CC)S(=O)(=O)c1cc(C)c(C)cc1Br | 3 | 1 | 1.1 | 8 | 103 | 97 | x | x | x
CCCCn1nnnc1NCc1cccc(OC)c1OC | 7 | 6 | 1.1 | 0 | 102 | 94 | x | x | x
c1cc(-c2noc(CC3CCCCC3)n2)ccn1 | -11 | 2 | 1.3 | 5 | 102 | 110 | x | x | x
COc1ccc(C)c2sc(=NC(=O)c3ccccc3)n(C)c12 | -22 | -33 | 3.6* | 32 | 136* | 120 | 139* | 148* | 182*
Cc1cc(C)c2oc(-c3ccc(C)c(NC(=S)NC(=O)/C=C/c4ccco4)c3)nc2c1 | 6 | -44 | 0.94 | 16 | 151* | 94 | 146* | 109 | 103
O=C(Cc1ccccc1)Nn1c(O)c(/C=C2\C=Nc3ccccc32)sc1=S | -4 | -91 | 1.1 | -6 | 170* | 106 | 116 | 106 | 102
CCOC(=O)CN1c2ccccc2NC(=O)CC1C (stereo not drawn) | 13 | 6 | 1.1 | 0 | 103 | 89 | x | x | x
Cc1ccc(-c2cc(-c3ccccc3[N+](=O)[O-])[nH]n2)c(O)c1 | 3 | -38 | 4* | 132 | 142* | 98 | 136* | 131* | 94
CCOC(=O)c1cc(-c2ccccc2)sc1NC(=O)CSc1nncs1 | 8 | 14 | 1.4 | -7 | 85 | 93 | x | x | x
CC(=O)Nc1ccc(S(=O)(=O)Nc2nc3ccccc3nc2Nc2ccc3ccccc3c2)cc1 | 2 | -56 | 1.2 | 4 | 152* | 98 | 152* | 117 | 113
CCCc1[nH]nc2c1C(c1ccccc1OC)C(C#N)=C(N)O2 (stereo not drawn) | 5 | 6 | 0.94 | 0 | 102 | 96 | x | x | x
COc1cccc(CNc2cccc3cccnc23)c1O | 4 | -9 | 0.44 | 19 | 110 | 92 | x | x | x
CN(C)c1ccc(CNc2ncc(Br)cc2Br)cc1 | -12 | 13 | 1.5 | 7 | 93 | 111 | x | x | x
Nc1n[nH]c(-c2ccccc2[N+](=O)[O-])n1 | -10 | -9 | 1.1 | -13 | 105 | 109 | x | x | x
O=C(O)CCC(C(=O)O)n1c(O)c(C2=c3ccccc3=NC2=O)sc1=S (stereo not drawn) | -4 | -46 | 1.2 | -2 | 145* | 105 | 138* | 105 | 97
COc1ccc(Oc2nnnn2-c2ccccc2)cc1 | -7 | 10 | 2.1 | 3 | 94 | 106 | x | x | x
CCOc1ccc(NC(=O)c2ccccc2NC(=O)CN(C)CC(=O)Nc2ccc(C)cc2)cc1 | -1 | -51 | 0.62 | -8 | 149* | 101 | 119 | 108 | 120
Nc1nc(NCc2ccco2)nn1-c1ccccc1 | -13 | -53 | 1.6 | 2 | 147* | 111 | 99 | 105 | 106
CSc1ccc(Cl)c(C(=O)Nc2ccc(Cl)cn2)c1 | 6 | 24 | 1.2 | -24 | 82 | 92 | x | x | x
O=C(Nc1cc(C(F)(F)F)ccc1N1CCOCC1)c1cccs1 | 8 | -7 | 1.3 | 0 | 106 | 93 | x | x | x
CCc1ccc(NC(=O)c2cnc3scc(C)n3c2=O)cc1 | -32 | -68 | 2.1 | 61 | 154* | 126 | 165* | 115 | 138*
SMILES | STAT1 inh | STAT3 blocker | NF-kB neuron act | APP 5'UTR act | STAT3 act-1 | STAT1 act-1 | STAT3 act-2 | NFkB act STAT3ct | STAT1 act-2
CC(C)(C)C(=O)N(CCN(C(=O)C(C)(C)C)c1ccccc1)c1ccccc1 | 6 | 2 | 0.95 | 3 | 102 | 95 | x | x | x
COc1ccc(C(=O)N/N=C/C(Br)=C/c2ccccc2)cc1 | 11 | 2 | 0.99 | -24 | 97 | 90 | x | x | x
COc1cccc(C(=O)NC(=S)Nc2ccccc2N2CCCC2)c1 | -1 | -47 | 1 | -17 | 147* | 100 | 141* | 106 | 93
O=C(Nc1ccccn1)c1c(O)c2cccc3c2n(c1=O)CCC3 | 0 | -61 | 1.6 | 10 | 157* | 100 | 146* | 104 | 99
Cc1cccc(NC(=O)c2cc([N+](=O)[O-])ccc2Cl)c1O | 6 | -49 | 1.2 | 5 | 155* | 95 | 162* | 110 | 98
Cc1csc(NC(=O)Cc2coc3cc(C)c(C(C)C)cc23)n1 | 5 | -38 | 0.7 | 3 | 137* | 96 | 125 | 99 | 96
O=C(Nc1nccs1)c1c(O)c2cccc3c2n(c1=O)CCC3 | 5 | -63 | 1 | 4 | 154* | 94 | 167* | 99 | 98
Cc1ccc2oc(-c3cccc(NC(=S)NC(=O)/C=C/c4ccco4)c3)nc2c1 | -11 | -37 | 0.49 | 16 | 138* | 110 | 130 | 109 | 123*
Cc1cccc2nc(CSc3ncccc3C(=O)O)cn12 | 2 | 4 | 0.87 | 12 | 97 | 98 | x | x | x
COc1ccc(/C=C/C(=O)c2cc(F)ccc2OC(=O)c2ccccc2OC)cc1OC | -3 | -45 | 1.9 | -89 | 156* | 102 | 114 | 168* | 108
CCCc1nnc(N2C(=O)c3cccc4cccc(c34)C2=O)s1 | 7 | -61 | 0.87 | 16 | 160* | 93 | 146* | 101 | 90
O=C(O)C1C2C=CC(C2)C1C(=O)NCCCn1ccnc1 (stereo not drawn) | 0 | 4 | 1.1 | x | 100 | 102 | x | x | x
CC(Sc1nnc(Cc2cccs2)n1C1CCCCC1)C(=O)NCc1ccco1 (stereo not drawn) | 6 | 3 | 1.1 | -14 | 101 | 95 | x | x | x

Screening results deposited in PubChem by several laboratories.
